{
  "source": "ChEMBL document CHEMBL6087468",
  "about": "“TKK130 is a 3-Hydroxy-Propanamidine (HPA) with Potent Antimalarial In Vivo Activity and a High Barrier to Resistance” (J Med Chem, 2025)",
  "key": {"Plasmodium knowlesi": {"tested_on": "Plasmodium knowlesi", "assay": "Antiplasmodial activity against Plasmodium Knowlesi inhibition of parasite growth measured after 48 hrs incubation by Sybr-green assay", "format": "functional, organism-based"}, "[1]": {"assay": "Cytotoxicity against human HepG2 cells assessed as cell viability measured after 24 hrs by neutral red assay", "format": "toxicity, cell-based"}, "[2]": {"assay": "Cytotoxicity against human HeLa cells assessed as cell viability measured after 24 hrs by neutral red assay", "format": "toxicity, cell-based"}, "[3]": {"assay": "Cytotoxicity against human HEK293 cells assessed as cell viability measured after 24 hrs by neutral red assay", "format": "toxicity, cell-based"}, "Plasmodium falciparum [4]": {"tested_on": "Plasmodium falciparum", "assay": "Antimalarial activity against chloroquine, sulfadoxine, and pyrimethamine-resistant Plasmodium falciparum Dd2 infected in erythrocyte assessed as reduction in number of viable parasites at 10 times IC50 concentration treated for 72 hrs followed by allowed to recover in drug-free medium for 28 days by HRP2-ELISA analysis", "format": "functional, organism-based"}, "Plasmodium falciparum [5]": {"tested_on": "Plasmodium falciparum", "assay": "Ex vivo antimalarial activity against Plasmodium falciparum clinical isolates", "format": "functional, organism-based"}, "Plasmodium falciparum [6]": {"tested_on": "Plasmodium falciparum", "assay": "Antimalarial activity against […] wild type Plasmodium falciparum NF54 assessed as inhibition of parasite growth incubated for 48 hrs by [3H]hypoxanthine incorporation assay", "format": "functional, organism-based"}, "Plasmodium falciparum [7]": {"tested_on": "Plasmodium falciparum", "assay": "Antimalarial activity against multidrug-resistant Plasmodium falciparum TM90C2b harboring pfcrt, pfmdr1, pfdhfr, pfdhps and pfcytb-Q0 mutated loci assessed as inhibition of parasite growth incubated for 48 hrs by [3H]hypoxanthine incorporation assay", "format": "functional, organism-based"}, "Hemozoin": {"tested_on": "Hemozoin", "assay": "Inhibition of beta-hematin formation assessed as formation of bis-pyridyl heme complex incubated for 4 to 5 hrs by Nonidet-40 based plate reader assay"}, "[8]": {"assay": "Plasma stability at 37 °C measured as remaining drug at 2 hrs sampled in triplicate (concentration 25 ng/mL 2 (TKK130))", "format": "ADME, cell-free", "details": "human, at 25 ng/mL, read-out: Stability", "how_it_was_run": "(§1)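 Fresh EDTA human plasma warmed to 37 °C, spiked to 25 ng/mL (0.5% methanol final), split into three fractions, shaken at 37 °C. Samples at 0, 2, 4, 6, 24, 48 h precipitated with ice-cold acetonitrile containing internal standard; LC–MS/MS. Recovery = analyte/IS area ratio relative to 0 h; triplicate.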"}, "[9]": {"assay": "Plasma stability at 37 °C measured as remaining drug at 6 hrs sampled in triplicate (concentration 25 ng/mL 2 (TKK130))", "format": "ADME, cell-free", "details": "human, at 25 ng/mL, read-out: Stability", "how_it_was_run": "as §1"}, "[10]": {"assay": "Plasma stability at 37 °C measured as remaining drug at 48 hrs sampled in triplicate (concentration 25 ng/mL 2 (TKK130))", "format": "ADME, cell-free", "details": "human, at 25 ng/mL, read-out: Stability", "how_it_was_run": "as §1"}, "[11]": {"assay": "Metabolic stability in human liver microsomes assessed as intrinsic clearance at 50 ug/ml measured up to 60 mins", "format": "ADME, Microsome", "details": "microsomes, 1 h, dose 50 µg/ml", "how_it_was_run": "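Pooled human liver microsomes (150 donors) in 0.1 M potassium phosphate buffer pH 7.4, cosolvent method, analyte at 1 μM final; reactions stopped with ice-cold acetonitrile at 0, 15, 30, 45, 60 min; LC–MS/MS. Clint from ke (negative slope of ln peak-area ratio vs time) via t1/2 = ln2/ke; triplicate; no-cofactor negative control and blank run.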"}, "[12]": {"assay": "Unbound drug concentration in plasma (unknown origin) at 25 ng/ml measured after 24 hrs by standard equilibrium dialysis assay", "format": "ADME, cell-free", "how_it_was_run": "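Standard equilibrium dialysis (6 kDa regenerated cellulose membrane): donor plasma spiked at 25 ng/mL, acceptor 0.9% saline, 24 h at 37 °C. Acetonitrile precipitation of plasma, methanol added to acceptor; LC–MS/MS with calibration curves in each medium; fraction bound corrected for volume shift; triplicate; itraconazole reference.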"}, "Plasmodium falciparum [13]": {"tested_on": "Plasmodium falciparum", "assay": "Antimalarial activity against wild type Plasmodium falciparum Dd2 infected in human erythrocytes assessed as inhibition of parasite growth measured after 72 hrs incubation by [3H]hypoxanthine incorporation assay", "format": "functional, organism-based", "details": "Dd2, Erythrocyte", "how_it_was_run": "(§2)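 Dd2 parent line, and mutants made from it by gene editing or drug selection. Growth inhibition measured by the 72 h [3H]hypoxanthine incorporation assay at Swiss TPH. Values are means of 2 independent biological replicates.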"}, "Plasmodium falciparum [14]": {"tested_on": "Plasmodium falciparum", "assay": "Antimalarial activity against Plasmodium falciparum Dd2 GNF156 harboring Pfcarl-mutant infected in human erythrocytes assessed as inhibition of parasite growth measured after 72 hrs incubation by [3H]hypoxanthine incorporation assay", "format": "functional, organism-based", "details": "Dd2 GNF156, Erythrocyte", "how_it_was_run": "as §2"}, "Plasmodium falciparum [15]": {"tested_on": "Plasmodium falciparum", "assay": "Antimalarial activity against Plasmodium falciparum Dd2 SJ557733 harboring Pfatp4-mutant infected in human erythrocytes assessed as inhibition of parasite growth measured after 72 hrs incubation by [3H]hypoxanthine incorporation assay", "format": "functional, organism-based", "details": "Dd2 SJ557733, Erythrocyte", "how_it_was_run": "as §2"}, "Plasmodium falciparum [16]": {"tested_on": "Plasmodium falciparum", "assay": "Antimalarial activity against Plasmodium falciparum Dd2 MMV183 harboring PfACoAS-mutant infected in human erythrocytes assessed as inhibition of parasite growth measured after 72 hrs incubation by [3H]hypoxanthine incorporation assay", "format": "functional, organism-based", "details": "Dd2 MMV183, Erythrocyte", "how_it_was_run": "as §2"}, "Plasmodium berghei [17]": {"tested_on": "Plasmodium berghei", "assay": "In vivo antiplasmodial activity against Plasmodium berghei infected mouse model assessed as parasitemia suppression in blood at 30 mg/kg, po treated 4 times measured at 96 hrs post infection by fluorescence-activated cell sorting (FACS) analysis", "format": "functional"}, "Plasmodium berghei [18]": {"tested_on": "Plasmodium berghei", "assay": "In vivo antiplasmodial activity against Plasmodium berghei infected mouse model assessed as parasitemia suppression in blood at 50 mg/kg, po treated 4 times measured at 96 hrs post infection by fluorescence-activated cell sorting (FACS) analysis", "format": "functional"}, "Plasmodium berghei [19]": {"tested_on": "Plasmodium berghei", "assay": "In vivo antiplasmodial activity against Plasmodium berghei infected mouse model assessed as mean survival time at 30 mg/kg, po treated 4 times measured at 96 hrs post infection by fluorescence-activated cell sorting (FACS) analysis (reference value: 4 days)", "format": "functional"}, "Plasmodium berghei [20]": {"tested_on": "Plasmodium berghei", "assay": "In vivo antiplasmodial activity against Plasmodium berghei infected mouse model assessed as mean survival time at 50 mg/kg, po treated 4 times measured at 96 hrs post infection by fluorescence-activated cell sorting (FACS) analysis (reference value: 4 days)", "format": "functional"}, "Plasmodium berghei [21]": {"tested_on": "Plasmodium berghei", "assay": "In vivo antiplasmodial activity against Plasmodium berghei infected mouse model assessed as mean survival time at 10 mg/kg, po treated 4 times measured at 96 hrs post infection by fluorescence-activated cell sorting (FACS) analysis (reference value: 4 days)", "format": "functional"}, "Plasmodium berghei [22]": {"tested_on": "Plasmodium berghei", "assay": "In vivo antiplasmodial activity against Plasmodium berghei infected mouse model assessed as mean survival time at 3 mg/kg, po treated 4 times measured at 96 hrs post infection by fluorescence-activated cell sorting (FACS) analysis (reference value: 4 days)", "format": "functional"}, "Plasmodium berghei [23]": {"tested_on": "Plasmodium berghei", "assay": "In vivo antiplasmodial activity against Plasmodium berghei infected mouse model assessed as curation rate at 50 mg/kg, po treated 4 times measured at 96 hrs post infection by fluorescence-activated cell sorting (FACS) analysis", "format": "functional"}, "[24]": {"assay": "Cmax in mouse infected with Plasmodium berghei at 10 mg/kg, po", "format": "ADME, organism-based", "details": "in vivo", "how_it_was_run": "(§3)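 Single oral dose to P. berghei-infected mice, 2 mice per dose group. Blood sampled at 1, 4 and 24 h post-dose as dried blood spots, plus a blank \"0 h\" reading. Spots diluted 1:5 (3, 10 mg/kg) or 1:10 (30 mg/kg), then quantified by LC–MS/MS against a whole-blood calibration of 1.56–800 ng/mL with QCs at three levels.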"}, "[25]": {"assay": "Cmax in mouse infected with Plasmodium berghei at 30 mg/kg, po", "format": "ADME, organism-based", "details": "in vivo", "how_it_was_run": "as §3"}, "[26]": {"assay": "Tmax in mouse infected with Plasmodium berghei at 10 mg/kg, po", "format": "ADME, organism-based", "details": "in vivo", "how_it_was_run": "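Infected mice (n = 2 per dose) given a single oral dose of 3, 10 or 30 mg/kg; blood sampled as dried blood spots at 1, 4 and 24 h post-dose, diluted before LC–MS analysis against whole-blood dried-spot calibration (1.56–800 ng/mL) with QCs; tmax from concentration–time profiles.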"}, "[27]": {"assay": "AUC (0 to t) in mouse infected with Plasmodium berghei at 10 mg/kg, po", "format": "ADME, organism-based", "details": "in vivo", "how_it_was_run": "as §3"}},
  "note": "pIC50: −log10 of the molar value. Calls of active or inactive are those of the source. The rule behind the calls is not given here.",
  "data": [
    {"compound": "Cl.N=C(CC(O)c1cc2c(F)cc(F)cc2c2cc(C(F)(F)F)ccc12)Nc1ccc(F)cc1", "note": "(centres undefined)", "values": [
      {"measurement": "pIC50", "setting": "Plasmodium knowlesi", "value": 9.00},
      {"measurement": "IC50 at 24 h", "setting": "[1]", "value": 20000, "unit": "nM"},
      {"measurement": "IC50 at 24 h", "setting": "[2]", "value": 89300, "unit": "nM"},
      {"measurement": "IC50 at 24 h", "setting": "[3]", "value": 47800, "unit": "nM"},
      {"measurement": "Activity", "setting": "Plasmodium falciparum [4]", "value": "Active"},
      {"measurement": "pIC50", "setting": "Plasmodium falciparum [5]", "value": 8.12},
      {"measurement": "pIC50", "setting": "Plasmodium falciparum [6]", "value": 7.96},
      {"measurement": "pIC50", "setting": "Plasmodium falciparum [7]", "value": 6.90},
      {"measurement": "pIC50", "setting": "Hemozoin", "value": 5.03},
      {"measurement": "remaining at 2 h, 25 ng/mL", "setting": "[8]", "value": 90.2, "unit": "%"},
      {"measurement": "remaining at 6 h, 25 ng/mL", "setting": "[9]", "value": 91.9, "unit": "%"},
      {"measurement": "remaining at 48 h, 25 ng/mL", "setting": "[10]", "value": 59.4, "unit": "%"},
      {"measurement": "CLint", "setting": "[11]", "value": 1.8, "unit": "µL/min/mg"},
      {"measurement": "Cp(f)", "setting": "[12]", "value": 0.2, "unit": "%"},
      {"measurement": "pIC50", "setting": "Plasmodium falciparum [13]", "value": 7.82},
      {"measurement": "pIC50", "setting": "Plasmodium falciparum [14]", "value": 8.15},
      {"measurement": "pIC50", "setting": "Plasmodium falciparum [15]", "value": 7.96},
      {"measurement": "pIC50", "setting": "Plasmodium falciparum [16]", "value": 7.89},
      {"measurement": "Activity", "setting": "Plasmodium berghei [17]", "value": 99.8, "unit": "%"},
      {"measurement": "Activity", "setting": "Plasmodium berghei [18]", "value": 99.8, "unit": "%"},
      {"measurement": "MSD", "setting": "Plasmodium berghei [19]", "value": 30, "unit": "days"},
      {"measurement": "MSD", "setting": "Plasmodium berghei [20]", "value": 30, "unit": "days"},
      {"measurement": "MSD", "setting": "Plasmodium berghei [21]", "value": 28, "unit": "days"},
      {"measurement": "MSD", "setting": "Plasmodium berghei [22]", "value": 20, "unit": "days"},
      {"measurement": "Activity", "setting": "Plasmodium berghei [23]", "value": 100, "unit": "%"},
      {"measurement": "Cmax", "setting": "[24]", "value": 599, "unit": "ng/mL"},
      {"measurement": "Cmax", "setting": "[25]", "value": 2030, "unit": "ng/mL"},
      {"measurement": "Tmax", "setting": "[26]", "value": 4, "unit": "h"},
      {"measurement": "AUC(0-t)", "setting": "[27]", "value": 11600, "unit": "ng·h/mL"}
    ]}
  ]
}
